From ChEMBL document CHEMBL2385035 (J Med Chem, 2013)
Activity calls are given as the source filed them. The rule behind the calls is not given here.

Legend:
[1] = Thermal stability of the compound; assay type: physicochemical
[2] = tested on: Rattus norvegicus; assay: Antidiabetic activity in Zucker diabetic fatty rat assessed as increase in plasma insulin level at 0.05 to 10 mg/kg, po bid for 2 weeks measured on day 14 relative to vehicle-treated control; assay type: functional, organism-based
Method in brief: (§1)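 Male ZDF rats, 8 weeks old, dosed orally twice daily for 14 days in two separate studies. Day-14 tail-vein blood sampled for HbA1c and for plasma glucose (nonfasted), insulin and total GLP-1. Compared with vehicle-treated animals, significance at p < 0.05.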

[3] = tested on: Rattus norvegicus; assay: Antidiabetic activity in Zucker diabetic fatty rat assessed as increase in total GLP-1 level at 0.05 to 10 mg/kg, po bid for 2 weeks measured on day 14 relative to vehicle-treated control; assay type: functional, organism-based; method in brief: as §1
[4] = tested on: Rattus norvegicus; assay: Antidiabetic activity in Zucker diabetic fatty rat assessed as increase in fecal bile acid excretion at 0.05 to 10 mg/kg, po bid for 2 weeks measured for 24 hrs post last dose relative to vehicle-treated control; assay type: functional, Feces; details: dose mg/kg 0.05-10
[5] = tested on: Rattus norvegicus; assay: Antidiabetic activity in Zucker diabetic fatty rat assessed as reduction in non-fasted plasma glucose level at 0.05 to 10 mg/kg, po bid for 2 weeks measured on day 14 relative to vehicle-treated control; assay type: functional; design: scale not given: the % may be the effect or the level left; details: dose mg/kg 0.05-10; method in brief: as §1
[6] = target: T1, Ileal sodium/bile acid cotransporter (Homo sapiens, UniProt Q12908); assay: Inhibition of human ASBT expressed in HEK293 cells assessed as inhibition of [3H]-taurocholate uptake after 90 mins by scintillation counting analysis; assay type: cell-based
T1 sequence (Q12908 whole entry): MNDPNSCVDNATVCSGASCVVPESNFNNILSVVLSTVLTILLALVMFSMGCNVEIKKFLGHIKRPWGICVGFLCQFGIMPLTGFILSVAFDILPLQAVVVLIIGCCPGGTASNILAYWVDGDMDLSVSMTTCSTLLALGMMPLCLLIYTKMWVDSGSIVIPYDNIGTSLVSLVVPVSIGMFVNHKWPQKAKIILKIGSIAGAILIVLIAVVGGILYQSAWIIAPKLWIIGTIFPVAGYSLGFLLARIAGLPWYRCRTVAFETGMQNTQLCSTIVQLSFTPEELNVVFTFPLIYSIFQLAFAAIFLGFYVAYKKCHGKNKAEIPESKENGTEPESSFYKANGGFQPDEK

[7] = Half life in Sprague-Dawley rat intestine at 10 mg/kg, po; assay type: ADME, organism-based; design: dose 10 mg/kg, route oral
[8] = Drug recovery in Sprague-Dawley rat feces at 10 mg/kg, po; assay type: ADME, organism-based; design: dose 10 mg/kg, route oral; details: read-out: Drug recovery
[9] = tested on: Mus musculus; assay: In vivo inhibition of ASBT in C57BL/6J mouse assessed as increase in fecal bile acid excretion measured for 24 hrs; assay type: functional; details: Feces
[10] = Cmax in Sprague-Dawley rat portal vein blood at 10 mg/kg, po; assay type: ADME, organism-based; design: dose 10 mg/kg, route oral
Method in brief: (§2)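 Fed male SD rats given a single oral gavage dose of 10 mg/kg. Maximum parent drug concentration measured in portal vein blood and in systemic blood.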

[11] = tested on: Rattus norvegicus; assay: Antidiabetic activity in Zucker diabetic fatty rat assessed as reduction in blood HbA1c level at 0.05 to 10 mg/kg, po bid for 2 weeks measured on day 14 relative to vehicle-treated control; assay type: functional; design: scale not given: the % may be the effect or the level left; details: dose mg/kg 0.05-10; method in brief: as §1
[12] = tested on: Mus musculus; assay: In vivo inhibition of ASBT in C57BL/6J mouse assessed as increase in fecal bile acid excretion measured for 24 hrs relative to 264W94; assay type: functional, Feces; design: concentration or dose not given beside the values
[13] = Cmax in Sprague-Dawley rat systemic blood at 10 mg/kg, po; assay type: ADME, organism-based; design: dose 10 mg/kg, route oral; method in brief: as §2
[14] = target: T2, Ileal sodium/bile acid cotransporter (Rattus norvegicus, UniProt Q62633); assay: Inhibition of rat ASBT expressed in HEK293 cells assessed as inhibition of [3H]-taurocholate uptake after 90 mins by scintillation counting analysis; assay type: cell-based
T2 sequence (Q62633 whole entry): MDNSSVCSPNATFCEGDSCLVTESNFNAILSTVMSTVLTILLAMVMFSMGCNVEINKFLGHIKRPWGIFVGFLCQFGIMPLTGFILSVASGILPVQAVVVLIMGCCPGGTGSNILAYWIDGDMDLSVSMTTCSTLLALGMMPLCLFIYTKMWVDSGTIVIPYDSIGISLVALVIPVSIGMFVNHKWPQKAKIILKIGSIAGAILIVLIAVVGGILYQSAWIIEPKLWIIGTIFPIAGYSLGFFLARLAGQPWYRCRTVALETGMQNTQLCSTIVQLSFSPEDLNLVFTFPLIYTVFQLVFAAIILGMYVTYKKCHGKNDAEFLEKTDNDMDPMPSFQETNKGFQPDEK

[15] = Apparent permeability in MDCK cells expressing MDR1 at 3 uM after 60 mins by LC-MS/MS analysis; assay type: ADME, cell-based, Canis lupus familiaris; details: dog
[16] = Aqueous solubility of the compound; assay type: physicochemical; details: buffer
[17] = target: T3, Ileal sodium/bile acid cotransporter (Mus musculus, UniProt P70172); assay: Inhibition of mouse ASBT expressed in HEK293 cells assessed as inhibition of [3H]-taurocholate uptake after 90 mins by scintillation counting analysis; assay type: cell-based
T3 sequence (P70172 whole entry): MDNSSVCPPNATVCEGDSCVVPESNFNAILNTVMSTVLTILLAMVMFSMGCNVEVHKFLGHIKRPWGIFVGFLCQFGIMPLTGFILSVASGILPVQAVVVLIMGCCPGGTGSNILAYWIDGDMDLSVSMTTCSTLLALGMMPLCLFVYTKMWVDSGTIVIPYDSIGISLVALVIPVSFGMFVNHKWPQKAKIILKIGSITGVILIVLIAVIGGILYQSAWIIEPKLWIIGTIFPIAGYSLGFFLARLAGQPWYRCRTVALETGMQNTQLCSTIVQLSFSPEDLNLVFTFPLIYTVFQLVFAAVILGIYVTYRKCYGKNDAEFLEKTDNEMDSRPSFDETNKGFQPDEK

[18] = tested on: Rattus norvegicus; assay: Antidiabetic activity in portal vein cannulated lean Sprague-Dawley rat assessed as increase in portal vein PYY level at 10 mg/kg, po measured after 3 to 8 hrs; assay type: functional, organism-based; design: dose 10 mg/kg
[19] = tested on: Rattus norvegicus; assay: Antidiabetic activity in portal vein cannulated lean Sprague-Dawley rat assessed as effect on portal vein GIP level at 10 mg/kg, po measured after 3 to 8 hrs relative to vehicle-treated control; assay type: functional, organism-based; design: dose 10 mg/kg
[20] = Stability of the compound by glutathione trapping assay; assay type: physicochemical
[21] = tested on: Rattus norvegicus; assay: Antidiabetic activity in portal vein cannulated lean Sprague-Dawley rat assessed as increase in portal vein total GLP-1 level at 10 mg/kg, po measured after 3 to 8 hrs; assay type: functional, organism-based; design: dose 10 mg/kg
[22] = tested on: Rattus norvegicus; assay: In vivo inhibition of ASBT in portal vein cannulated lean Sprague-Dawley rat assessed as decrease in portal vein bile acid level at 10 mg/kg, po measured after 1 to 2 hrs relative to vehicle-treated control; assay type: functional, organism-based; design: dose 10 mg/kg
[23] = tested on: Intestine; assay: Metabolic stability in Sprague-Dawley rat intestine assessed as formation of (7R,9R)-7-Butyl-7-ethyl-2-methoxy-5,5-dioxo-9-phenyl-6,7,8,9-tetrahydro-5H-5lambda(6)-thia-8-aza-benzocyclohepten-3-ol at 10 mg/kg, po after 2 to 24 hrs; assay type: ADME, organism-based; design: dose 10 mg/kg, route oral; details: in vivo
[24] = tested on: Cynomolgus monkey; assay: Cmax in cynomolgous monkey systemic blood at 3 mg/kg, po; assay type: ADME, organism-based, Macaca fascicularis; design: dose 3 mg/kg, route oral; details: in vivo, BLD = below limit of detection
Method in brief: (§3)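 Solution dosed orally to fed SD rats (10 mg/kg), male beagle dogs (10 mg/kg) or cynomolgous monkeys (3 mg/kg). Parent compound measured in systemic circulation; rat lower limit of quantitation 1 ng/mL.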

[25] = tested on: Rattus norvegicus; assay: Antidiabetic activity in Zucker diabetic fatty rat assessed as increase in total GLP-1 level at 0.001 to 10 mg/kg, po bid for 2 weeks measured on day 14 relative to vehicle-treated control; assay type: functional, organism-based; method in brief: as §1
[26] = tested on: Rattus norvegicus; assay: Antidiabetic activity in Zucker diabetic fatty rat assessed as reduction in non-fasted plasma glucose level at 0.001 to 10 mg/kg, po bid for 2 weeks measured on day 14 relative to vehicle-treated control; assay type: functional; design: scale not given: the % may be the effect or the level left; details: dose mg/kg 0.001-10; method in brief: as §1
[27] = tested on: Rattus norvegicus; assay: Antidiabetic activity in Zucker diabetic fatty rat assessed as reduction in blood HbA1c level at 0.001 to 10 mg/kg, po bid for 2 weeks measured on day 14 relative to vehicle-treated control; assay type: functional; design: scale not given: the % may be the effect or the level left; details: dose mg/kg 0.001-10; method in brief: as §1
[28] = Aqueous solubility of the compound at pH 7.4; assay type: physicochemical; details: buffer
[29] = Cmax in beagle dog systemic blood at 10 mg/kg, po; assay type: ADME, organism-based, Canis lupus familiaris; design: dose 10 mg/kg, route oral; method in brief: as §3
[30] = tested on: Rattus norvegicus; assay: Antidiabetic activity in Zucker diabetic fatty rat assessed as increase in plasma insulin level at 0.001 to 10 mg/kg, po bid for 2 weeks measured on day 14 relative to vehicle-treated control; assay type: functional, organism-based; method in brief: as §1

Compound	Stability [1]	Activity [2]	Activity [3]	fold change (FC) [4]	Activity [5]	IC50 [6]	half-life [7]	dose excreted [8]	ED50 [9]	Cmax [10]	Activity [11]	Efficacy [12]	Cmax [13]	IC50 [14]	Papp at 1 h, 3 µM [15]	solubility [16]	IC50 [17]	further results
CCCC[C@]1(CC)CS(=O)(=O)c2cc(CNCC(=O)O)c(OC)cc2[C@@H](c2ccccc2)N1	Unstable	Active	Active	7	>50%	4 nM	> 12 h	92%	0.017 mg/kg	27 ng/mL	1.3%	98%	1 ng/mL	0.2 nM	2.7 ×10⁻⁶ cm/s	≥ 200 µg/mL	0.3 nM	–
CCCC[C@]1(CC)CS(=O)(=O)c2cc(CP(=O)(O)O)c(OC)cc2[C@@H](c2ccccc2)N1	–	Active	Active	7	>50%	–	> 12 h	87%	0.12 mg/kg	14 ng/mL	1.3%	92%	3 ng/mL	0.9 nM	0.7 ×10⁻⁶ cm/s	≥ 200 µg/mL	0.5 nM	Activity [18]: Active; Activity [19]: inactive; Stability [20]: Unstable; Activity [21]: Active; inhibition [22]: Active
CCCC[C@]1(CC)CS(=O)(=O)c2cc(OC)c(OC)cc2[C@@H](c2ccccc2)N1	–	–	–	–	–	180 nM	–	3%	0.13 mg/kg	100 ng/mL	–	100%	19 ng/mL	22 nM	10.7 ×10⁻⁶ cm/s	–	3 nM	Stability [23]: Unstable
CCCC[C@]1(CC)CS(=O)(=O)c2cc(CNC(CC(=O)O)CC(=O)O)c(OC)cc2[C@@H](c2ccccc2)N1 [LINERIXIBAT]	Stable	–	–	7	–	42 nM	> 12 h	98%	0.022 mg/kg	4 ng/mL	–	94%	–	1.9 nM	0.7 ×10⁻⁶ cm/s	≥ 200 µg/mL	2.1 nM	Cmax [24]: BLD; Activity [25]: Active; Activity [26]: >50%; Activity [27]: 1.3%; solubility [28]: > 7000 µg/mL; Cmax [29]: 6 ng/mL; Activity [30]: Active
